Experimental data: ChEMBL document CHEMBL5303300, “EUbOPEN Chemogenomics Library - Multiplex” (2023)
Several values for one entry are separate records, joined by “and”; a condition that tells them apart may be missing. Equal entries are not always repeated.

System: Fibroblast
Test: Multiplex assay against human fibroblast
Format: toxicity, cell-based
Conditions: number of replicates 2
Method in brief: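 Cells were classed with CellPathfinder machine-learning gating, first as Hoechst high-intensity objects or normal cells, then (normal cells) as healthy, pyknosed or fragmented nuclei, and finally (pyknosed cells) as mitotic or apoptotic. Staining of live cells at seeding used Hoechst33342, BioTracker Green Microtubule Cytoskeleton Dye, MitoTracker Red and Annexin V Alexa Fluor 680, with imaging on a CQ1 microscope at 37°C and 5% CO2 after compound addition. Tubulin, mitochondrial-mass and membrane-permeability phenotypes are per cents of healthy-nucleus cells.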

[1] = 12 h, 1 µM, compound concentration 1 uM
[2] = 12 h, 10 µM, compound concentration 10 uM
[3] = 24 h, 1 µM, compound concentration 1 uM
[4] = 24 h, 10 µM, compound concentration 10 uM
[5] = 48 h, 1 µM, compound concentration 1 uM
[6] = 48 h, 10 µM, compound concentration 10 uM

## CCCCOc1c(C(=O)c2c(F)cc(C)cc2F)c[nH]c2nncc1-2
[1]
  Population Apoptotic (%): 52% and 40%
  Population Fragmented Nuclei (%): 11% and 8%
  Population Healthy Nuclei (%): 61% and 73%
  Population Hoechst High Intensity Objects (%): 0%
  Population Membrane Permeable-Phenotype (%): 8% and 5%
  Population Mitochondria Different-Phenotype (%): 0%
  Population Mitotic Cells (%): 47% and 60%
  Population Normal (%): 100%
  Population Pyknosed Nuclei (%): 27% and 18%
  Population Tubulin-Different-Phenotype (%): 21% and 12%
  Total Cell Count: 200 and 276
[2]
  Population Apoptotic (%): 57% and 64%
  Population Fragmented Nuclei (%): 10% and 8%
  Population Healthy Nuclei (%): 64% and 57%
  Population Hoechst High Intensity Objects (%): 0%
  Population Membrane Permeable-Phenotype (%): 2% and 8%
  Population Mitochondria Different-Phenotype (%): 1% and 0%
  Population Mitotic Cells (%): 42% and 35%
  Population Normal (%): 99%
  Population Pyknosed Nuclei (%): 25% and 33%
  Population Tubulin-Different-Phenotype (%): 22% and 19%
  Total Cell Count: 271 and 238
[3]
  Population Apoptotic (%): 50% and 43%
  Population Fragmented Nuclei (%): 14% and 7%
  Population Healthy Nuclei (%): 55% and 66%
  Population Hoechst High Intensity Objects (%): 0%
  Population Membrane Permeable-Phenotype (%): 7%
  Population Mitochondria Different-Phenotype (%): 0% and 1%
  Population Mitotic Cells (%): 49% and 56%
  Population Normal (%): 100%
  Population Pyknosed Nuclei (%): 29% and 25%
  Population Tubulin-Different-Phenotype (%): 26% and 11%
  Total Cell Count: 193 and 267
[4]
  Population Apoptotic (%): 81% and 68%
  Population Fragmented Nuclei (%): 10%
  Population Healthy Nuclei (%): 64% and 51%
  Population Hoechst High Intensity Objects (%): 0%
  Population Membrane Permeable-Phenotype (%): 4%
  Population Mitochondria Different-Phenotype (%): 1%
  Population Mitotic Cells (%): 18% and 31%
  Population Normal (%): 99% and 100%
  Population Pyknosed Nuclei (%): 25% and 37%
  Population Tubulin-Different-Phenotype (%): 27% and 18%
  Total Cell Count: 281 and 247
[5]
  Population Apoptotic (%): 66% and 59%
  Population Fragmented Nuclei (%): 18% and 9%
  Population Healthy Nuclei (%): 53% and 64%
  Population Hoechst High Intensity Objects (%): 1% and 0%
  Population Membrane Permeable-Phenotype (%): 14% and 11%
  Population Mitochondria Different-Phenotype (%): 0%
  Population Mitotic Cells (%): 33% and 40%
  Population Normal (%): 98% and 100%
  Population Pyknosed Nuclei (%): 27% and 26%
  Population Tubulin-Different-Phenotype (%): 38% and 17%
  Total Cell Count: 197 and 276
[6]
  Population Apoptotic (%): 76% and 77%
  Population Fragmented Nuclei (%): 11% and 12%
  Population Healthy Nuclei (%): 46% and 64%
  Population Hoechst High Intensity Objects (%): 0%
  Population Mitochondria Different-Phenotype (%): 0% and 1%
  Population Mitotic Cells (%): 23% and 22%
  Population Normal (%): 99% and 100%
  Population Pyknosed Nuclei (%): 42% and 22%
  Population Tubulin-Different-Phenotype (%): 45% and 39%
  Total Cell Count: 261 and 279

## CN(C)[C@H]1CC[C@H](Nc2ncc3ncnc(Nc4ccc(F)c(Cl)c4)c3n2)CC1
[1]
  Population Apoptotic (%): 68% and 45%
  Population Fragmented Nuclei (%): 26% and 29%
  Population Healthy Nuclei (%): 54% and 50%
  Population Hoechst High Intensity Objects (%): 1% and 0%
  Population Membrane Permeable-Phenotype (%): 4% and 9%
  Population Mitochondria Different-Phenotype (%): 1%
  Population Mitotic Cells (%): 31% and 55%
  Population Normal (%): 98% and 99%
  Population Pyknosed Nuclei (%): 18% and 19%
  Population Tubulin-Different-Phenotype (%): 16% and 11%
  Total Cell Count: 309 and 205
[2]
  Population Apoptotic (%): 31% and 27%
  Population Fragmented Nuclei (%): 30% and 24%
  Population Healthy Nuclei (%): 45% and 51%
  Population Hoechst High Intensity Objects (%): 18% and 10%
  Population Membrane Permeable-Phenotype (%): 2% and 3%
  Population Mitochondria Different-Phenotype (%): 0%
  Population Mitotic Cells (%): 68% and 72%
  Population Normal (%): 81% and 89%
  Population Pyknosed Nuclei (%): 24% and 23%
  Population Tubulin-Different-Phenotype (%): 4% and 3%
  Total Cell Count: 681 and 574
[3]
  Population Apoptotic (%): 54% and 67%
  Population Fragmented Nuclei (%): 28% and 20%
  Population Healthy Nuclei (%): 48% and 63%
  Population Hoechst High Intensity Objects (%): 0%
  Population Membrane Permeable-Phenotype (%): 3% and 6%
  Population Mitochondria Different-Phenotype (%): 1% and 2%
  Population Mitotic Cells (%): 45% and 32%
  Population Normal (%): 100% and 99%
  Population Pyknosed Nuclei (%): 23% and 16%
  Population Tubulin-Different-Phenotype (%): 11% and 13%
  Total Cell Count: 208 and 288
[4]
  Population Apoptotic (%): 18% and 27%
  Population Fragmented Nuclei (%): 27% and 28%
  Population Healthy Nuclei (%): 44% and 47%
  Population Hoechst High Intensity Objects (%): 19% and 27%
  Population Membrane Permeable-Phenotype (%): 6% and 3%
  Population Mitochondria Different-Phenotype (%): 0% and 1%
  Population Mitotic Cells (%): 81% and 72%
  Population Normal (%): 80% and 72%
  Population Pyknosed Nuclei (%): 27% and 24%
  Population Tubulin-Different-Phenotype (%): 5% and 4%
  Total Cell Count: 464 and 636
[5]
  Population Apoptotic (%): 68% and 56%
  Population Fragmented Nuclei (%): 22% and 32%
  Population Healthy Nuclei (%): 61% and 50%
  Population Hoechst High Intensity Objects (%): 2% and 0%
  Population Membrane Permeable-Phenotype (%): 7% and 9%
  Population Mitochondria Different-Phenotype (%): 0%
  Population Mitotic Cells (%): 31% and 43%
  Population Normal (%): 97% and 99%
  Population Pyknosed Nuclei (%): 15% and 17%
  Population Tubulin-Different-Phenotype (%): 10% and 6%
  Total Cell Count: 264 and 218
[6]
  Population Apoptotic (%): 20% and 21%
  Population Fragmented Nuclei (%): 31% and 34%
  Population Healthy Nuclei (%): 38% and 37%
  Population Hoechst High Intensity Objects (%): 22% and 26%
  Population Membrane Permeable-Phenotype (%): 5% and 1%
  Population Mitochondria Different-Phenotype (%): 0%
  Population Mitotic Cells (%): 79% and 78%
  Population Normal (%): 77% and 73%
  Population Pyknosed Nuclei (%): 30% and 27%
  Population Tubulin-Different-Phenotype (%): 5% and 2%
  Total Cell Count: 527 and 613

## CN[C@@H]1CC[C@@H](c2ccc(Cl)c(Cl)c2)c2ccccc21.Cl
[1]
  Population Apoptotic (%): 43% and 37%
  Population Fragmented Nuclei (%): 14% and 18%
  Population Healthy Nuclei (%): 55% and 62%
  Population Hoechst High Intensity Objects (%): 0%
  Population Membrane Permeable-Phenotype (%): 12% and 9%
  Population Mitochondria Different-Phenotype (%): 2% and 0%
  Population Mitotic Cells (%): 56% and 62%
  Population Normal (%): 100% and 99%
  Population Pyknosed Nuclei (%): 29% and 19%
  Population Tubulin-Different-Phenotype (%): 37% and 20%
  Total Cell Count: 194
[2]
  Population Apoptotic (%): 28% and 53%
  Population Fragmented Nuclei (%): 17% and 15%
  Population Healthy Nuclei (%): 56% and 55%
  Population Hoechst High Intensity Objects (%): 0%
  Population Membrane Permeable-Phenotype (%): 11% and 8%
  Population Mitochondria Different-Phenotype (%): 10% and 14%
  Population Mitotic Cells (%): 71% and 46%
  Population Normal (%): 100% and 99%
  Population Pyknosed Nuclei (%): 26% and 28%
  Population Tubulin-Different-Phenotype (%): 82% and 77%
[3]
  Population Apoptotic (%): 43% and 40%
  Population Fragmented Nuclei (%): 16% and 17%
  Population Healthy Nuclei (%): 57% and 65%
  Population Hoechst High Intensity Objects (%): 0% and 1%
  Population Membrane Permeable-Phenotype (%): 8% and 2%
  Population Mitochondria Different-Phenotype (%): 1% and 4%
  Population Mitotic Cells (%): 56% and 60%
  Population Normal (%): 99% and 98%
  Population Pyknosed Nuclei (%): 25% and 16%
  Population Tubulin-Different-Phenotype (%): 39% and 19%
[4]
  Population Apoptotic (%): 53% and 65%
  Population Fragmented Nuclei (%): 13% and 15%
  Population Healthy Nuclei (%): 56% and 53%
  Population Hoechst High Intensity Objects (%): 0%
  Population Membrane Permeable-Phenotype (%): 7% and 5%
  Population Mitochondria Different-Phenotype (%): 29% and 49%
  Population Mitotic Cells (%): 46% and 34%
  Population Normal (%): 100% and 99%
  Population Pyknosed Nuclei (%): 30% and 32%
  Population Tubulin-Different-Phenotype (%): 89% and 88%
  Total Cell Count: 212 and 201
[5]
  Population Apoptotic (%): 78% and 55%
  Population Fragmented Nuclei (%): 21% and 22%
  Population Healthy Nuclei (%): 60% and 64%
  Population Hoechst High Intensity Objects (%): 0%
  Population Membrane Permeable-Phenotype (%): 2% and 3%
  Population Mitochondria Different-Phenotype (%): 0%
  Population Mitotic Cells (%): 21% and 44%
  Population Normal (%): 99%
  Population Pyknosed Nuclei (%): 17% and 12%
[6]
  Population Apoptotic (%): 75% and 88%
  Population Fragmented Nuclei (%): 12% and 14%
  Population Healthy Nuclei (%): 66% and 51%
  Population Hoechst High Intensity Objects (%): 1% and 0%
  Population Membrane Permeable-Phenotype (%): 11% and 1%
  Population Mitochondria Different-Phenotype (%): 40% and 47%
  Population Mitotic Cells (%): 24% and 11%
  Population Normal (%): 98% and 100%
  Population Pyknosed Nuclei (%): 21% and 34%
  Population Tubulin-Different-Phenotype (%): 84% and 69%
  Total Cell Count: 196
